Assay results taken from the EternaBench riboswitch data.

System: MS2 coat protein
Test: apparent Kd, MS2 coat protein; higher = weaker binding; RNA-MaP array; FMN 200 µM where present
Procedure, shortened: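 Stalled E. coli RNA polymerase transcribed the designs on Illumina sequencing-chip clusters. SNAP-549-labelled MS2 coat protein was titrated from 0.7 or 1.5 nM, doubling to 3 µM, without and then with constant ligand, in 100 mM Tris-HCl pH 7.5, 80 mM KCl, 4 mM MgCl2, BSA, DTT, yeast tRNA and Tween-20. Per-cluster binding curves were fitted to green signal normalised to red-channel RNA signal and control-cluster median Fmax. The apparent Kd is the median of the filtered fits.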

[1] = designed as: ON switch for flavin mononucleotide, no ligand
[2] = ligand present: flavin mononucleotide, designed as: ON switch for flavin mononucleotide
[3] = designed as: OFF switch for flavin mononucleotide, no ligand
[4] = ligand present: flavin mononucleotide, designed as: OFF switch for flavin mononucleotide

| Sequence | apparent Kd [1] | apparent Kd [2] | apparent Kd [3] | apparent Kd [4] |
| --- | --- | --- | --- | --- |
| GCUGAAAGUACAGGAUAUGAGAUAUAUGAUCACUCAGAAGGGUACCGGGACAUGAGGAUCACCCAUGUACUCUCAGCGAAAAUA | 165 nM | 553 nM |  |  |
| GCUGCAUAGGCAGGAUAUGCAAAAGCAGAUGCAAAGCAUCUGCAAGAAACAUGAGGAUCACCCAUGUAGAAGGGCCUGUGCAGU |  |  | 21.4 nM | 20.2 nM |
| GCUGCAUAGUCAGGAUAUGCAAAGUAAUAUAUGGAAACAUAUAUUACAACAUGAGGAUCACCCAUGUAGAAGGGACUGUGCAGU |  |  | 15.9 nM | 14.8 nM |
| GCUGCCGCUGCAGGAUAUCAGCACGUGUAGUGCUGAGAAGGGCACAUGAGGAUCACCCAUGUGAUCAAUUAAUAAGCGUGCAGC |  |  | 6.86 nM | 16.5 nM |
| GCUGCGCGAGGAUAUGCGGUUCGGGCGGUGGCCGCUGGCGGACAUGAGGAUCACCCAUGUAGAAGGCGUGCGGG |  |  | 22.5 nM | 23.2 nM |
| GCUGCGCGAGGAUAUGCGGUUUGCGCUGUGGCCCGUGGCGUACAUGAGGAUCACCCAUGUAGAAGGCGUGUGGG |  |  | 22.9 nM | 23.3 nM |
| GCUGUGGCAUGAGGAUAUGGUCACGUUUCGUGACCAGAAGGCAUGUCAAUAGACAUGAGGAUCACCCAUGUAGUUAACACAGCA | 497 nM | 41.9 nM |  |  |
| GCUUCGGCUGUGAGGAUAUGGCUUCGGAAAUGAAGUUAGAAGGCACAUGAGGAUCACCCAUGUAAGGUUGAAGU |  |  | 21.7 nM | 17.8 nM |
| GCUUGUAGAGGAUAUACGAGGGCCCGAGCGGAUAACACCGCACAUGAGGAUCACCCAUGUAGAAGGCUACCACC |  |  | 25.3 nM | 284 nM |
| GCUUGUGAAGGAUAUACUGGCGGCAUGCGCUCGACACGCGCACAUGAGGAUCACCCAUGUAGAAGGUCAAACGU |  |  | 17.2 nM | 17.7 nM |
| GCUUGUGAAGGAUAUACUGGCGGCAUGCGCUCGGCGCGCGCACAUGAGGAUCACCCAUGUAGAAGGUCAAACGU |  |  | 20.2 nM | 20.2 nM |
| GCUUUAUUGGUCAGGAUAUACAUUUGCUACUCUUUGUAGAAGGGACAUGAGGAUCACCCAUGUACUUUACAUUC |  |  | 16 nM | 16.4 nM |
| GGAAACUACGAGAAGGACAUGUGGUCCUUCAGUUACAUGAGGAUCACCCAUGUAGGAUAUCGUAGUUUCAGGAUCGUGAGAUCC |  |  | 33 nM | 12.8 nM |
| GGAAAGUGAGGAUAUGCAUAACAAACACAAACACAAACAAAGCAGAAGGCACAUGAGGAUCACCCAUGUAAACA |  |  | 21.1 nM | 18.1 nM |
| GGAAAGUGAGGAUAUGGUAAAGUAAGUAUGUAGUAAGUAAUCCAGAAGGCACAUGAGGAUCACCCAUGUAAAUG |  |  | 28.1 nM | 35.7 nM |
| GGAAAUCAUGUAGGAUAUGCAUGGCGAAGCUACGCAGAAGGACAUGAGGAUCACCCAUGUUAUAGCGUUCGAGAAAGGAUGCAA |  |  | 20.1 nM | 87.9 nM |
| GGAAAUUAGCAAGGAUAUCGGCUUACUAUAACUUUAUGCCCUGGGACAUGAGGAUCACCCAUGUACGAGAAGGUGCUAACUACA |  |  | 23.6 nM | 36.9 nM |
| GGAACUUAGGGAGGAUAUAGGCGACAUGAGGAUCACCCAUGUACGGAGGGCUCUUCCCGUGUUCACUAGAAGGCCCAUGUUACC |  |  | 19.4 nM | 75 nM |
| GGAAUAAAUGCAGGAUAUACGUGGAAAGCCCUCAACAUGAGGAUCACCCAUGUAGAAGGGCAUCUCCCGACCGAAGCGGAUCUC |  |  | 4.41 nM | 4.82 nM |
| GGAAUAUUUACAGGAUAUGUUUUGUUAAGUCGAGCAGAAGGGUGGAUGUCUUACACGGUUUGUUACAUGAGGAUCACCCAUGUC | 264 nM | 260 nM |  |  |
| GGAAUGAGGCAGGAUAUGGGAGGGAGGACCGGACCAGAAGGGUUGACAUGAGGAUCACCCAUGUAGAGAUCCUC |  |  | 1060 nM | 724 nM |

| Sequence | apparent Kd [1] | apparent Kd [2] | apparent Kd [3] | apparent Kd [4] |
| --- | --- | --- | --- | --- |
| GGACAUUUACAGAAGGGCAAGUUAGAUCGUGGAUAACACGAUCUGACUUGCAGGAUAUGUUGAACAUGAGGAUCACCCAUGUCC | 12.9 nM | 10.8 nM |  |  |
| GGACCGUCCAGAGUUGGCGGUCGGCAGGAUAUGACAUGAGGAUCACCCAUGUGAACUCCAUUGGGUCAGAAGGGCCACGACGAU |  |  | 25.2 nM | 94.7 nM |
| GGACCGUGCAGAGUUGGCGGUCGGCAGGAUAUGACAUGAGGAUCACCCAUGUGAACUCCAUUGGGUCAGAAGGGCCACGACACA |  |  | 17.6 nM | 78 nM |
| GGACGUCACAUAUACAUGAGGAUCACCCAUGUCAAAAGACAUGAGGAUAUGGAUCCUAAUUGGAUCCAGAAGGCAUGGACGUCC | 832 nM | 51.9 nM |  |  |
| GGACGUCACAUUAACAUGAGGAUCACCCAUGUCAAAAGACAUGAGGAUAUGGAUCCGAAAAGGAUCCAGAAGGCAUGGACGUCC | 555 nM | 36.6 nM |  |  |
| GGACGUCACAUUUACAUGAGGAUCACCCAUGUCGAAAGACAUGAGGAUAUGCUACCUAAUUGGUAGCAGAAGGCAUGGACGUCC | 408 nM | 228 nM |  |  |
| GGACGUCACAUUUACAUGAGGAUCACCCAUGUCUCUUGACAUGAGGAUAUGUAUACGAAUCGUAUACAGAAGGCAUGGACGUCC | 1100 nM | 153 nM |  |  |
| GGACUUCCUGAGGAUAUGAAUCAACAUAUAGCUUUAGAAGGCAGGACAUGAGGAUCACCCAUGUGAACUCUUUC |  |  | 49.8 nM | 57.6 nM |
| GGAGAUACAUGAGGAUCACCCAUGUAGGAUAUCGAGUAUAUAUAUGGCGAAAGCCAUAUAUAUAUCGAGAAGGGCGUACACACC |  |  | 8.84 nM | 7.75 nM |
| GGAGAUUACUCAGGAUAUCGCUAGACCUACAUGAGGAUCACCCAUGUGGGUGACGCGGUGGGCUACGAGAAGGGAGAAGUGCCC |  |  | 8.9 nM | 8.53 nM |
| GGAGCACACAUUAACAUGAGGAUCACCCAUGUCAAAAGACAUGAGGAUAUGGAUCCGAAAAGGAUCCAGAAGGCAUUGUGCUCC | 372 nM | 28.2 nM |  |  |
| GGAGCACAUGAAUACAUGAGGAUCACCCAUGUCGAAUGAUAUGAGGAUAUGCAUCGGAAAACGAUGUAGAAGGCAUAGUGCUCC | 60 nM | 11.4 nM |  |  |
| GGAGCGAGCACAGGAUAUAAGCUAACGGUUAGUUUAGAAGGGUGGGAUCAGACAUGAGGAUCACCCAUGUGUGUUUUUGCUCCA | 128 nM | 314 nM |  |  |
| GGAGCUCCCAUUAACAUGAGGAUCACCCAUGUCAAAAGACAUGAGGAUAUGGUACCUAAUUGGUACCAGAAGGCAUGGAGCUCC | 1180 nM | 107 nM |  |  |
| GGAGCUCCUGACAUGAGGAUCACCCAUGUUCACUUAUUAAAUCAGGAUAUCGUCGCGAAACGCGACGAGAAGGGAUAUGCUCCU | 7.55 nM | 7.05 nM |  |  |
| GGAGGACAUGAGGAUCACCCAUGUGGAUGAACGCUAGGAUAUGCGUGCAGGAAGAGUGGAGCAGAAGGAGUGGGAU | 26.4 nM | 19.3 nM |  |  |
| GGAUAGGACAGAGGAUAUACGGAUAGGAUCUACUAUCUUCCUUAAAUAACAUGAGGAUCACCCAUGUAGAAGGCUGUCCUAUCG |  |  | 18.6 nM | 67.9 nM |
| GGAUAGGACAGAGGAUAUACGUGCUACAGAUACUAGCAAAAUUUCCUCACAUGAGGAUCACCCAUGUAGAAGGCUGUCCUAUCG |  |  | 19.3 nM | 405 nM |
| GGAUAGGACAGAGGAUAUACGUGCUAGAGAUACUACCAAAAUUUCCUCACAUGAGGAUCACCCAUGUAGAAGGCUGUCCUAUCG |  |  | 180 nM | 143 nM |
| GGAUAGGACAGAGGAUAUACGUGCUAGAGAUACUAGCAAAAUUUCCUCACAUGAGGAUCACCCAUGUAGAAGGCUGUCCUAACG |  |  | 14.7 nM | 497 nM |
